The text below walks through data of ChEMBL document CHEMBL1135398, “Methanocarba modification of uracil and adenine nucleotides: high potency of Northern ring conformation at P2Y1, P2Y2, P2Y4, and P2Y11 but not P2Y6 receptors” (J Med Chem, 2002).

What all share (format): functional
In assay [1] the target is P2Y purinoceptor 1 (Meleagris gallopavo) (UniProt P49652). The assay is described as follows: Measure of Agonist Potency at turkey Purinoceptor P2Y1 stably expressed in […] astrocytoma cell; NE means no effect at 100 uM.
Assay [2] deals with T1, P2Y purinoceptor 6 (Homo sapiens, UniProt Q15077). The assay is described as follows: Measure of Agonist Potency at human P2Y purinoceptor 6 (hP2Y6) stably expressed in […] astrocytoma cell; NE means no effect at 100 uM. In short, it runs like this: (§1)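 1321N1 cells stably expressing the human receptor were labelled overnight with 1 μCi [³H]myo-inositol per well in inositol-free DMEM. [³H]inositol phosphate formation was then measured over 10 min at 37 °C with 10 mM LiCl. EC50 came from a four-parameter logistic fit of full concentration-effect curves, averaged over 3–8 independent curves.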

The target of a further assay is P2Y purinoceptor 2 (Homo sapiens, UniProt P41231). The assay is described as follows: Measure of Agonist Potency at human P2Y purinoceptor 2 (hP2Y2) stably expressed in […] astrocytoma cell. The method, boiled down:
as §1

The target in assay [3] is P2Y purinoceptor 1 (Meleagris gallopavo, UniProt P49652). The assay is described as follows: Measure of Agonist Potency at turkey Purinoceptor P2Y1 stably expressed in 131N1 astrocytoma cell.
In assay [4] the target is T2, P2Y purinoceptor 4 (Homo sapiens, UniProt P51582). In words: Measure of % Agonist Potency at human P2Y purinoceptor 4 (hP2Y4) stably expressed in […] astrocytoma cell at 10 uM.
In assay [5] the target is T3, P2Y purinoceptor 11 (Homo sapiens) (UniProt Q96G91).
T3 sequence (whole entry): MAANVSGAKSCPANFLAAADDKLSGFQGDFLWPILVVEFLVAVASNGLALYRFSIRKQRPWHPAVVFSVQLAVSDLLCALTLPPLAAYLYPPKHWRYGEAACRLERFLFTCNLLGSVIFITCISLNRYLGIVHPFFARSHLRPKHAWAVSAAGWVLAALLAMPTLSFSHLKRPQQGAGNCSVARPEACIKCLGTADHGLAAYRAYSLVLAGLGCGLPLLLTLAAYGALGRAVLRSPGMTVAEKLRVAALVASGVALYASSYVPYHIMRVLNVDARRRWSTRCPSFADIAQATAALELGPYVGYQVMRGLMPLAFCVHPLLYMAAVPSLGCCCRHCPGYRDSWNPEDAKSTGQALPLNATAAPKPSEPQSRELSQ
The assay is described as follows: Measure of Agonist Potency at human P2Y purinoceptor 11 (hP2Y11) stably expressed in […] astrocytoma cell at 10 uM.

Assay [6] deals with T2, P2Y purinoceptor 4. The assay is described as follows: Measure of Agonist Potency at human P2Y purinoceptor 4 (hP2Y4) stably expressed in 131N1 astrocytoma cell. In short, it runs like this:
as §1

Assay [7] addresses T3, P2Y purinoceptor 11 (Homo sapiens). The assay is described as follows: Measure of Agonist Potency at human P2Y purinoceptor 11 (hP2Y11) stably expressed in […] astrocytoma cell at 10 uM; NE means no effect at 100 uM.
Assay [8] has as its target P2Y purinoceptor 1 (Homo sapiens, UniProt P47900). The assay is described as follows: Measure of Agonist Potency at human P2Y purinoceptor 1 (hP2Y1) stably expressed in […] astrocytoma cell. In short, it runs like this:
as §1

The target in assay [9] is T2, P2Y purinoceptor 4. The assay is described as follows: Measure of Agonist Potency at human P2Y purinoceptor 4 (hP2Y4) stably expressed in […] astrocytoma cell; NE means no effect at 100 uM. The method, boiled down: as §1
In assay [10] the target is T1, P2Y purinoceptor 6. In words: Measure of Agonist Potency at human P2Y purinoceptor 6 (hP2Y6) stably expressed in 131N1 astrocytoma cell. The method, boiled down: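 Human P2Y6 stably expressed in 1321N1 astrocytoma cells; cells labelled overnight with 1 μCi/well [³H]myo-inositol in inositol-free DMEM. [³H]inositol phosphate formation measured next day over 10 min at 37 °C with 10 mM LiCl. Full concentration-effect curves fitted by four-parameter logistic equation; EC50 averaged from 3–8 independent curves (mean ± SE).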

Active and inactive are the calls of the source. The rule behind the calls is not given here.

P2Y purinoceptor 1 (Meleagris gallopavo, UniProt P49652), sequence (P49652 whole entry): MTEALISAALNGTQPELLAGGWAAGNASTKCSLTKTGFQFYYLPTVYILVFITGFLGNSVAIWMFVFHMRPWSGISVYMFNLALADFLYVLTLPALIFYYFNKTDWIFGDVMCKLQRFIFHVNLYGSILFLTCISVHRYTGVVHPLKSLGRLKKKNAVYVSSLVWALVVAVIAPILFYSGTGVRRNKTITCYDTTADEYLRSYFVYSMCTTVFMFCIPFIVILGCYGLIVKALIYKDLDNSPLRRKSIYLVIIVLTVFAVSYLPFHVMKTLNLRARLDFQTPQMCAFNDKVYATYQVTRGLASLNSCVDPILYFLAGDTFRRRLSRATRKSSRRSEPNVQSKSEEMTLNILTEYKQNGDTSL
P2Y purinoceptor 1 (Meleagris gallopavo), sequence (P49652 whole entry): as above
T2 sequence (P51582 whole entry): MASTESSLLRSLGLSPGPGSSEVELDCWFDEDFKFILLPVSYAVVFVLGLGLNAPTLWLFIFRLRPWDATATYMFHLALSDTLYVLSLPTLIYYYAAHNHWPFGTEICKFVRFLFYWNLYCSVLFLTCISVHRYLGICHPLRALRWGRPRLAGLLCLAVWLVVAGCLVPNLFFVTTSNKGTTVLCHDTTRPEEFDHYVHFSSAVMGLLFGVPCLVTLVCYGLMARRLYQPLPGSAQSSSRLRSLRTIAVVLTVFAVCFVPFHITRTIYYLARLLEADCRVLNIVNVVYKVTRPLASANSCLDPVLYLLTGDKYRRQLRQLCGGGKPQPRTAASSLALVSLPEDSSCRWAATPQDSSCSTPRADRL
T1 sequence (Q15077 whole entry): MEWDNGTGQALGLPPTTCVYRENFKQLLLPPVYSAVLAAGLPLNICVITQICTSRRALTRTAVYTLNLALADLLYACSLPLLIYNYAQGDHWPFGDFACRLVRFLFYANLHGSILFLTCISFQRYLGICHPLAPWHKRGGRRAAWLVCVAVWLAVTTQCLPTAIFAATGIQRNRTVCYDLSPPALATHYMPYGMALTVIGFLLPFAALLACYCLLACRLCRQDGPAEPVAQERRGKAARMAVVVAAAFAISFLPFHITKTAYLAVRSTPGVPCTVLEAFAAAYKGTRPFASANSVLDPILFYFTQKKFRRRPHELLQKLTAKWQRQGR
P2Y purinoceptor 1 (Homo sapiens, UniProt P47900), sequence (P47900 whole entry): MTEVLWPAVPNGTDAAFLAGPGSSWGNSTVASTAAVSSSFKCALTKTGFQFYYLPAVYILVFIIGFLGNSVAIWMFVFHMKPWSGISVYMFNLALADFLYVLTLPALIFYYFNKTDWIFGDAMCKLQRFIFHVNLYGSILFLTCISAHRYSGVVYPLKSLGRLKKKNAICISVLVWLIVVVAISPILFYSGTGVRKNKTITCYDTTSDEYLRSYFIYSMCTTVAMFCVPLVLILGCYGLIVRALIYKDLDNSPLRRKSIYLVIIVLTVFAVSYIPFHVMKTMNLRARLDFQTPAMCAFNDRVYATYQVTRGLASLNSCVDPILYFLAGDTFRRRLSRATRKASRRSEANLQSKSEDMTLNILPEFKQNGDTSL
P2Y purinoceptor 2, sequence (P41231 whole entry): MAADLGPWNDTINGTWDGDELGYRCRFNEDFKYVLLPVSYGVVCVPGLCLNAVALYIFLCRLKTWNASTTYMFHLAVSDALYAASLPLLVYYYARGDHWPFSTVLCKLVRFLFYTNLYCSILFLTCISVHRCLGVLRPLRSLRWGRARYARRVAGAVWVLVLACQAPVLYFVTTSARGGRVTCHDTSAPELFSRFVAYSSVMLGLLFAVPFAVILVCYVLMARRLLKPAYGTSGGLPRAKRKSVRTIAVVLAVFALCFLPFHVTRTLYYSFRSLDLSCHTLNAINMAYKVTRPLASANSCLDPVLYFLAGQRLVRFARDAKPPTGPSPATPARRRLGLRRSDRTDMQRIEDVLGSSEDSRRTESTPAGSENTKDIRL

In the case of `Nc1ncnc2c1ncn2[C@@]12C[C@H]1[C@H](COP(=O)(O)O)[C@@H](O)[C@H]2O`, the NE entry in assay [1] is “inactive”.
Take `O=c1ccn(C2C(O)C(O)C3(COP(=O)(O)O)CC23)c(=O)[nH]1` (stereo unspecified): at P2Y purinoceptor 6 [2], the Agonist effect result is “inactive”.
Still for that read-out and setting: for `O=c1ccn(C2C(O)C(O)C3(COP(=O)(O)OP(=O)(O)O)CC23)c(=O)[nH]1` (stereo unspecified) the value was “inactive”; for `O=c1ccn(C2O[C@H](COP(=O)(O)O)[C@@H](O)[C@@H]2O)c(=O)[nH]1` (stereo partly specified), “inactive”.
By EC50 is commonly meant the concentration needed to bring the measured effect to its halfway point. On to `Nc1ncnc2c1ncn2[C@H]1[C@H](O)[C@H](O)[C@]2(COP(=O)(O)OP(=O)(O)OP(=O)(O)O)C[C@H]12` (stereo in doubt; form 1), for which the values for the EC50 on P2Y purinoceptor 2 and at P2Y purinoceptor 1 [3] were 91 nM and 14 nM, respectively. Further, the Activity was determined as 32% at P2Y purinoceptor 4 [4] and 34.5% in [5].
`Nc1ncnc2c1ncn2[C@@H]1O[C@H](COP(=O)(O)O)[C@@H](O)[C@H]1O` (stereo in doubt; form 1): the NE entry in assay [1] is “inactive”.
Same read-out and setting: the same measure for `Nc1ncnc2c1ncn2[C@@H]1O[C@H](COP(=O)(O)O)[C@@H](O)[C@H]1O` (stereo in doubt; form 2): “inactive”.
On to `O=c1ccn([C@H]2[C@H](O)[C@H](O)[C@]3(COP(=O)(O)OP(=O)(O)OP(=O)(O)O)C[C@H]23)c(=O)[nH]1` (stereo in doubt; form 2) [N-METHANOCARBA-UTP], for which the EC50 at P2Y purinoceptor 2 came out at 15.9 nM; on P2Y purinoceptor 4 [6], 85 nM. The Agonist effect entry on P2Y purinoceptor 6 [2] is “inactive”. Moreover, in assay [7], the NE result was “inactive”.
Turning to `Nc1ncnc2c1ncn2[C@@H]1O[C@H](COP(=O)(O)O)[C@@H](O)[C@H]1O` (stereo in doubt; form 3) [ADENOSINE PHOSPHATE], the values for the EC50 at P2Y purinoceptor 1 [8] and on P2Y purinoceptor 1 [3] were 1500 nM and 2800 nM, respectively.
On to `Nc1ncnc2c1ncn2[C@@H]1O[C@H](COP(=O)(O)O)[C@@H](O)[C@H]1O` (stereo in doubt; form 4), for which the NE entry (on P2Y purinoceptor 4 [9]; in assay [7]) was “inactive” each time.
On to `Nc1ncnc2c1ncn2[C@@H]1O[C@H](COP(=O)(O)O)[C@@H](O)[C@H]1O` (stereo in doubt; form 4) [ADENOSINE PHOSPHATE], for which the EC50 at P2Y purinoceptor 1 [8] came out at 7200 nM; on P2Y purinoceptor 1 [3] it was 3500 nM.
For `O=c1ccn([C@@H]2O[C@H](COP(=O)(O)OP(=O)(O)O)[C@@H](O)[C@H]2O)c(=O)[nH]1` [URIDINE_DIPHOSPHATE], the EC50 on P2Y purinoceptor 6 [10] worked out at 15 nM.
